ChEMBL document CHEMBL1124759, “Fluoronaphthyridines and quinolones as antibacterial agents. 2. Synthesis and structure-activity relationships of new 1-tert-butyl 7-substituted derivatives” (J Med Chem, 1990)
Values after ≈ are worked out from the molar mass of the structure shown.

What was measured:
Enterococcus faecalis = test: In vitro minimum inhibitory concentration (MIC) against Enterococcus faecalis A 9808 at 37 degrees C for 18 h.; format: functional
Procedure, shortened: (§1)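 Two-fold serial broth dilution in nutrient broth. Inoculum adjusted to 10^6 cfu/mL. Compounds tested from 0.0005 to 250 µg/mL.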

Klebsiella pneumoniae [1] = test: Efficacy on systematic infections against Klebsiella pneumoniae A 9664 after oral administration in mice; format: functional; conditions: read-out: PD50
Procedure, shortened: (§2)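 Mice given compound orally after lethal systemic infection. Read-out is the oral dose protecting 50% of mice from death (PD50), reported in mg/kg.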

Staphylococcus aureus [2] = test: In vitro minimum inhibitory concentration (MIC) against Staphylococcus aureus Smith A 9537 at 37 degrees C for 18 hr; format: functional; procedure, shortened: as §1
Staphylococcus aureus [3] = test: Efficacy on systematic infections against Staphylococcus aureus A 9537 after oral administration in mice; format: functional; conditions: read-out: PD50; procedure, shortened: as §2
Escherichia coli [4] = test: Efficacy on systematic infections against Escherichia coli A 15119 after oral administration in mice; format: functional; conditions: read-out: PD50; procedure, shortened: as §2
Pseudomonas aeruginosa [5] = test: Efficacy on systematic infections against Pseudomonas aeruginosa A 9843 after oral administration in mice; format: functional; conditions: read-out: PD50; procedure, shortened: as §2
Enterobacter cloacae [6] = test: (§3) In vitro minimum inhibitory concentration (MIC) against Enterobacter cloacae A 9656 at 37 degrees C for 18 h.; format: functional
Serratia marcescens = test: In vitro minimum inhibitory concentration (MIC) against Serratia marcescens A 20019 at 37 degrees C for 18 hr; format: functional; procedure, shortened: as §1
Enterococcus faecium = test: In vitro minimum inhibitory concentration (MIC) against Enterococcus faecium A 24885 at 37 degrees C for 18 h.; format: functional; procedure, shortened: as §1
Pseudomonas aeruginosa [7] = test: In vitro minimum inhibitory concentration (MIC) against Pseudomonas aeruginosa A 9843 at 37 degrees C for 18 h; format: functional; procedure, shortened: as §1
Klebsiella pneumoniae [8] = test: In vitro minimum inhibitory concentration (MIC) against Klebsiella pneumoniae A 9664 at 37 degrees C for 18 h.; format: functional; procedure, shortened: as §1
[9] = Tested for aqueous solubility; conditions: aqueous medium
Escherichia coli [10] = test: In vitro minimum inhibitory concentration (MIC) against Escherichia coli A 15119 at 37 degrees C for 18 h.; format: functional; procedure, shortened: as §1
Morganella morganii = test: In vitro minimum inhibitory concentration (MIC) against Morganella morganii A 15153 at 37 degrees C for 18 h.; format: functional; procedure, shortened: as §1
Enterobacter cloacae [11] = test: as §3; format: functional; procedure, shortened: as §1; remark: listed apart in the source
Escherichia coli [12] = test: In vitro minimum inhibitory concentration (MIC) against Escherichia coli A 15119 at 37 degrees Celsius for 18 h.; format: functional; procedure, shortened: as §1
Enterobacter cloacae [13] = test: In vitro minimum inhibitory concentration (MIC) against Enterobacter cloacae A 9656 at 37 degree C for 18 h.; format: functional; procedure, shortened: as §1
Pseudomonas aeruginosa [14] = test: In vitro minimum inhibitory concentration (MIC) against Pseudomonas aeruginosa A 9843 at 37 degrees Celsius for 18 h; format: functional; procedure, shortened: as §1
Canis familiaris = species on record: Canis familiaris; conditions: dog, in vivo, po, 25 mg/kg
Pseudomonas aeruginosa [15] = test: In vitro minimum inhibitory concentration (MIC) against Pseudomonas aeruginosa A 9843 at 37 degree C for 18 h; format: functional; procedure, shortened: as §1
Klebsiella pneumoniae [16] = test: In vitro minimum inhibitory concentration (MIC) against Klebsiella pneumoniae A 9664 at 37 degrees Celsius for 18 h.; format: functional; procedure, shortened: as §1
Enterobacter cloacae [17] = test: In vitro minimum inhibitory concentration (MIC) against Enterobacter cloacae A 9656 at 37 degrees Celsius for 18 h.; format: functional; procedure, shortened: as §1

Row | SMILES | MIC (Enterococcus faecalis) | MIC (Staphylococcus aureus [2]) | MIC (Enterobacter cloacae [6]) | MIC (Serratia marcescens) | MIC (Enterococcus faecium) | MIC (Pseudomonas aeruginosa [7]) | MIC (Klebsiella pneumoniae [8]) | MIC (Escherichia coli [10]) | MIC (Morganella morganii) | further results
1 | CC(C)(C)n1cc(C(=O)O)c(=O)c2cc(F)c(N3CCNCC3)cc21 | 1 µg/mL (≈ 2.88 µM) | 0.06 µg/mL (≈ 0.173 µM) | 0.13 µg/mL (≈ 0.374 µM) | 0.5 µg/mL (≈ 1.44 µM) | 4 µg/mL (≈ 11.5 µM) | 0.5 µg/mL (≈ 1.44 µM) | 0.13 µg/mL (≈ 0.374 µM) | 0.06 µg/mL (≈ 0.173 µM) | 0.25 µg/mL (≈ 0.72 µM) | ED50 (Klebsiella pneumoniae [1]): 10.3 mg/kg; ED50 (Staphylococcus aureus [3]): 2.4 mg/kg; ED50 (Escherichia coli [4]): 21.7 mg/kg; ED50 (Pseudomonas aeruginosa [5]): 29 mg/kg; solubility [9]: 130 µg/mL (≈ 374 µM)
2 | CC1CN(c2cc3c(cc2F)c(=O)c(C(=O)O)cn3C(C)(C)C)CC(C)N1 (stereo not drawn) | 2 µg/mL (≈ 5.33 µM) | 0.25 µg/mL (≈ 0.666 µM) | – | 2 µg/mL (≈ 5.33 µM) | 8 µg/mL (≈ 21.3 µM) | 4 µg/mL (≈ 10.7 µM) | 0.5 µg/mL (≈ 1.33 µM) | – | 1 µg/mL (≈ 2.66 µM) | MIC (Enterobacter cloacae [11]): 0.13 µg/mL (≈ 0.346 µM); MIC (Escherichia coli [12]): 0.13 µg/mL (≈ 0.346 µM)
3 | CC1CN(c2nc3c(cc2F)c(=O)c(C(=O)O)cn3C(C)(C)C)CCN1 (stereo not drawn) | 0.5 µg/mL (≈ 1.38 µM) | 0.13 µg/mL (≈ 0.359 µM) | – | 4 µg/mL (≈ 11 µM) | 2 µg/mL (≈ 5.52 µM) | 8 µg/mL (≈ 22.1 µM) | 2 µg/mL (≈ 5.52 µM) | 0.5 µg/mL (≈ 1.38 µM) | 4 µg/mL (≈ 11 µM) | MIC (Enterobacter cloacae [13]): 1 µg/mL (≈ 2.76 µM)
4 | CC1(N)CCN(c2cc3c(cc2F)c(=O)c(C(=O)O)cn3C(C)(C)C)C1 (stereo not drawn) | 0.5 µg/mL (≈ 1.38 µM) | 0.06 µg/mL (≈ 0.166 µM) | 0.5 µg/mL (≈ 1.38 µM) | 2 µg/mL (≈ 5.53 µM) | 4 µg/mL (≈ 11.1 µM) | – | 0.25 µg/mL (≈ 0.692 µM) | 0.5 µg/mL (≈ 1.38 µM) | 1 µg/mL (≈ 2.77 µM) | MIC (Pseudomonas aeruginosa [14]): 2 µg/mL (≈ 5.53 µM)
5 | CC(C)(C)n1cc(C(=O)O)c(=O)c2cc(F)c(N3CCNCC3)nc21 | 0.5 µg/mL (≈ 1.44 µM) | 0.06 µg/mL (≈ 0.172 µM) | 0.06 µg/mL (≈ 0.172 µM) | 0.25 µg/mL (≈ 0.718 µM) | 8 µg/mL (≈ 23 µM) | 1 µg/mL (≈ 2.87 µM) | 0.13 µg/mL (≈ 0.373 µM) | 0.015 µg/mL (≈ 0.0431 µM) | 0.25 µg/mL (≈ 0.718 µM) | ED50 (Klebsiella pneumoniae [1]): 4.8 mg/kg; ED50 (Staphylococcus aureus [3]): 1.1 mg/kg; ED50 (Escherichia coli [4]): 4.7 mg/kg; ED50 (Pseudomonas aeruginosa [5]): 10.9 mg/kg; AUC (Canis familiaris): 50000 ng·h/mL; solubility [9]: 820 µg/mL (≈ 2350 µM)
6 | CC1(N)CCN(c2nc3c(cc2F)c(=O)c(C(=O)O)cn3C(C)(C)C)C1 (stereo not drawn) | 0.5 µg/mL (≈ 1.38 µM) | 0.015 µg/mL (≈ 0.0414 µM) | 0.13 µg/mL (≈ 0.359 µM) | 0.5 µg/mL (≈ 1.38 µM) | 4 µg/mL (≈ 11 µM) | – | 0.06 µg/mL (≈ 0.166 µM) | 0.06 µg/mL (≈ 0.166 µM) | 0.5 µg/mL (≈ 1.38 µM) | MIC (Pseudomonas aeruginosa [14]): 2 µg/mL (≈ 5.52 µM)
7 | CC(C)(C)n1cc(C(=O)O)c(=O)c2cc(F)c(N3CCNC(CF)C3)nc21.CS(=O)(=O)O (stereo not drawn) | 4 µg/mL | 0.13 µg/mL | 0.06 µg/mL | 1 µg/mL | 16 µg/mL | – | – | 0.13 µg/mL | 1 µg/mL | MIC (Pseudomonas aeruginosa [15]): 4 µg/mL; MIC (Klebsiella pneumoniae [16]): 0.13 µg/mL
8 | CCNC1CCN(c2nc3c(cc2F)c(=O)c(C(=O)O)cn3C(C)(C)C)C1 (stereo not drawn) | 0.13 µg/mL (≈ 0.345 µM) | 0.06 µg/mL (≈ 0.159 µM) | – | 1 µg/mL (≈ 2.66 µM) | 4 µg/mL (≈ 10.6 µM) | – | 0.06 µg/mL (≈ 0.159 µM) | 0.06 µg/mL (≈ 0.159 µM) | 1 µg/mL (≈ 2.66 µM) | MIC (Enterobacter cloacae [17]): 0.25 µg/mL (≈ 0.664 µM); MIC (Pseudomonas aeruginosa [15]): 4 µg/mL (≈ 10.6 µM)
